# Assays:
# HCT-116 = experiment: Cytotoxicity against human HCT116 cells after 72 hrs; type: functional, cell-based; details: HCT-116, 72 h
# In short: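 Cells seeded at 5 × 10³ per well in growth medium, cultured 24 h, then given compound in DMSO (under 0.1% final). After 72 h incubation, resazurin added for 2 h and fluorescence read (excitation 560 nm). IC50 taken as concentration reducing cell growth by 50% after 72 h treatment.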
# [1] = Inhibition of sheep brain tubulin microtubule assembly by turbidimetry assay; design: species or system Ovis aries
# In short: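 Sheep brain tubulin purified by two assembly–disassembly cycles, about 2–3 mg/mL in 0.1 M MES, 0.5 mM MgCl2, 1 mM EGTA, 1 mM GTP, pH 6.6. Compounds in DMSO; incubation 10 min at 37 °C, then 5 min at 0 °C. Assembly followed continuously by turbidity at 350 nm at 37 °C.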
SMILES,IC50 [1],IC50 ([1]; read-out: IC50) [µM],IC50 (HCT-116) [µM]
COc1ccc(/C(=C\c2cc(OC)c(OC)c(OC)c2)c2cc(OC)c(OC)c(OC)c2)cc1,Not Active,,> 10
C=C(c1ccc(OC)c(O)c1)c1cc(OC)c(OC)c(OC)c1,,2.1,0.002
COc1ccc(/C(=C/c2ccc(OC)c(O[Si](C)(C)C(C)(C)C)c2)c2cc(OC)c(OC)c(OC)c2Br)cc1,Not Active,,> 10
COc1ccc(/C=C(/c2ccc(OC)cc2)c2cc(OC)c(OC)c(OC)c2)cc1,,8,> 10
COCOc1cc(/C=C(/c2ccc(OC)c(OCOC)c2)c2cc(OC)c(OC)c(OC)c2Br)ccc1OC,,8,> 10
COc1ccc(/C=C(/c2ccc(OC)cc2)c2cc(OC)c(OC)c(OC)c2Br)cc1,Not Active,,> 10
COc1ccc(/C=C\c2cc(OC)c(OC)c(OC)c2)cc1O [COMBRETASTATIN A4],,,0.002
COc1ccc(/C(=C\c2cc(OC)c(OC)c(OC)c2)c2cc(OC)c(OC)c(OC)c2)c(Br)c1,Not Active,,> 10

# The next lines start with results.
IC50 [1],IC50 ([1]; read-out: IC50) [µM],SMILES,IC50 (HCT-116) [µM]
Not Active,,COc1ccc(/C=C(/c2ccc(OC)c(F)c2)c2cc(OC)c(OC)c(OC)c2)cc1O,8
,8.5,COc1ccc(/C=C(/c2ccc(OC)c(O)c2)c2cc(OC)c(OC)c(OC)c2)cc1O,5
,8.1,COc1ccc(/C=C(\c2ccc(OC)cc2)c2cc(OC)c(OC)c(OC)c2)cc1,> 10
Not Active,,COc1ccc(/C=C(\c2cc(OC)c(OC)c(OC)c2)c2ccc3ccccc3c2)cc1O,8
Not Active,,COc1ccc(/C=C(/c2ccc(C)cc2)c2cc(OC)c(OC)c(OC)c2)cc1O,3
,7.8,COc1ccc(/C(=C/c2ccc(OC)c(O)c2)c2cc(OC)c(OC)c(OC)c2)cc1,> 10

# — ChEMBL document CHEMBL1240468, “Regioselective hydrostannation of diarylalkynes directed by a labile ortho bromine atom: an easy access to stereodefined triarylolefins, hybrids of combretastatin A-4 and isocombretastatin A-4” (Eur J Med Chem, 2010)
